Screening data deposited in PubChem BioAssay by The Scripps Research Institute Molecular Screening Center.
This is a sample that favours compounds with a hit; in the whole collection about 1.9% have one here.
Tn6 DDE FP: inhibitors of Tn6 peptide binding to fibrin DD(E), primary screen, biochemical, fluorescence polarization, human fibrin, Tn6 probe. Fibrinogen beta chain (Homo sapiens), P02675. Fibrin DD(E) TRITC-Tn6 fluorescence polarization displacement. inhibition, % at 8.3 µM. 0.21% of 370,000 active;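 active means inhibition above a per-campaign cutoff: mean of compounds within control limits plus 3 SD, cut at about 15% in these data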;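 further: 0% = median of all compound wells on the plate and 100% = blocking peptide control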
Target sequence (P02675 whole entry, looked up): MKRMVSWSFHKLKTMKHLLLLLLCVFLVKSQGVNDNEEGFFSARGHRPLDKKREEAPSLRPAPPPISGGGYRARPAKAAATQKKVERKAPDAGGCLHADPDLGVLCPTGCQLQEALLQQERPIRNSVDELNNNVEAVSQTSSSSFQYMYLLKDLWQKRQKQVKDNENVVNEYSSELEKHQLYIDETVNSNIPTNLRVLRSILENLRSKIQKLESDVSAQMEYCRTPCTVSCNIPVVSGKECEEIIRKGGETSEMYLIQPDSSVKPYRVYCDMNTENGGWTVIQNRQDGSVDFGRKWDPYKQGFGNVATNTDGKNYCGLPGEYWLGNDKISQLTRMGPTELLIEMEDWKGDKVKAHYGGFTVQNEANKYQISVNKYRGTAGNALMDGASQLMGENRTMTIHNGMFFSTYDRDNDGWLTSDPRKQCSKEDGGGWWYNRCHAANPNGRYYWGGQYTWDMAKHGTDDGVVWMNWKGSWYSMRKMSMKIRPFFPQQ
UHRF1 MBD2 ctr: UHRF1 methylated DNA binding inhibitors, primary screen, counter-screen for MBD2 inhibitor project, biochemical, TR-FRET, human UHRF1, single concentration; E3 ubiquitin-protein ligase UHRF1 (Homo sapiens), Q96T88; UHRF1 binding to methylated oligo; 0.75% of 370,000 active; inhibition, % at 4.4 µM; in the data active means inhibition above about 21%;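 further: UHRF1 SRA domain binding a hemimethylated CpG hairpin DNA probe; 0% = median of test compound wells and 100% = reference inhibitor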
TDP2 inh: human TDP2 enzyme inhibitors, primary screen, biochemical, epi absorbance, recombinant enzyme | Tyrosyl-DNA phosphodiesterase 2 (Homo sapiens), O95551 | T5PNP hydrolysis, p-nitrophenol absorbance 415 nm | inhibition, % at 12.8 µM | 0.34% of 370,000 active | AID 720702, 2013;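 active means inhibition above the mean of all tested compounds plus 3 SD, set per campaign, cut at about 25% in these data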;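 further: 0% = DMSO with enzyme and 100% = buffer with substrate but no TDP2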
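System: recombinant human TDP2 / Amount: 120 nM TDP2 per well / Also added: 5 mM T5PNP chromogenic substrate / Doses: 12.8 µM single point, 1% DMSO / Incubation: 2 h at 37 °C / Detection: p-Nitrophenol epi absorbance / Evaluation: % inhibition relative to enzyme-containing and enzyme-free wells / Repeats: singlicate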
MBD2 inh: inhibitors of MBD2 binding to methylated DNA, primary screen, biochemical, TR-FRET, DNA-binding domain, human | Methyl-CpG-binding domain protein 2 (Homo sapiens), Q9UBB5 | MBD2 binding to methylated oligonucleotide | inhibition, % at 4.4 µM | 0.31% of 370,000 active; in the data active means inhibition above about 13%
DDE Tn7 FP inh: inhibitors of Tn7 peptide binding to fibrin DD(E), primary screen, biochemical, fluorescence polarization, human fibrin, Tn7 probe; Fibrinogen beta chain (Homo sapiens), P02675; FP displacement of FITC-Tn7 peptide from fibrin DD(E); 0% = median of compound wells per plate; inhibition, % at 8.3 µM; 0.13% of 370,000 active;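 active means inhibition above the mean of compounds falling within the control limits plus 3 SD of them, cut at about 14% in these data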;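 further: 0% = plate median of compound wells and 100% = 10 µM Aha-Tn7 peptide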
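Test system: human clot-derived fibrin DD(E) complex / Quantity: 2 µM final DD(E) protein / Incubation: 10 min plus 3 h, room temperature / Measured by: fluorescence polarization / Benchmarks: high control of 10 µM Aha-Tn7 peptide / Replicates: singlicate testing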
LEDGF integ inh: blockers of LEDGF/p75-dependent integrase strand transfer – biochemical, TR-FRET, high throughput, primary screen | TR-FRET IN-LEDGF/p75 DNA integration, Eu/Cy5 | 0.64% of 370,000 active | HIV-1 integrase (with human LEDGF/p75) | inhibition, % at 3.7 µM;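 active means inhibition above the screen-wide mean plus 3 SD, cut at about 13% in these data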;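 further: signal is the Cy5 over europium emission ratio at 671 and 618 nm; 0% = plate median of compound wells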
DDE Tn6 FP ctr: counter-screen hit for Tn6 peptide-fibrin DD(E) binding disruption. inhibition, % at 8.3 µM. TRITC-Tn6 fluorescence polarization displacement; 0% = median of compound wells, not DMSO. AID 720621. shares compounds with Tn6 DDE FP. 2% of 680 active;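 active means inhibition above the mean of test compounds lying between the control limits plus 3 SD of those, cut at about 14% in these data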;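 further: 0% = median of compound wells and 100% = wells with Aha-Tn7 blocking peptide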
DDE Tn6 confirm: inhibitors of Tn6 peptide binding to fibrin DD(E), confirmation, biochemical, fluorescence polarization, human fibrin, Tn6 probe. shares compounds with Tn6 DDE FP. FP displacement of TRITC-Tn6 peptide from DD(E); 0% = per-plate median of test wells. inhibition, % at 8.3 µM. 10% of 680 active;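 active means inhibition above the mean of compounds lying within the control limits plus 3 SD, cut at about 16% in these data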;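 further: 100% = high control wells holding a competing inhibitor peptide at 10 µM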
Numbers without * were called inactive; x = no result shown; ! = not confirmed by another sample.

SMILES	Tn6 DDE FP	UHRF1 MBD2 ctr	TDP2 inh	MBD2 inh	DDE Tn7 FP inh	LEDGF integ inh	DDE Tn6 FP ctr	DDE Tn6 confirm
CCCN(C(=O)C1CCCN(c2ncnc3c2nc2n3CCCCC2)C1)c1ccccc1C (centres undefined)	0	-2	4	1	0	0	x	x
O=C(C1CCCCC1)N1CCN(c2ccccc2F)CC1	42*	-1	9	3	6	0	5	4
Cc1ccccc1C(=O)N1CCC(C(=O)Nc2ccc(F)cc2)CC1	15*	-1	-6	-5	1	2	4	-9
Cc1cc2cc(CNC(=O)Nc3cccc(Cl)c3)ccc2n1C	70*	-2	3	-2	3	1	6	18*
O=C(Nc1cc(Cl)ccc1F)C1CCCN(c2nnc(-n3cccc3)s2)C1 (centres undefined)	-4	-1	-2	0	-6	4	x	x
Cc1ccc(-c2cc(C(=O)NN=Cc3ccc(F)cc3)[nH]n2)cc1C	-12	0	-5	3	1	-4	x	x
COC(=O)C1=C(C)N(Cc2ccccc2C(F)(F)F)C(=NCc2cccc(C(F)(F)F)c2)NC1CCc1ccccc1 (centres undefined)	-7	1	-1	2	3	-2	x	x
CCOC(=O)CNC(=O)Nc1cccc(Cl)c1C	52*	-2	13	0	-1	1	1	-4
Nc1ccc2c(S(=O)(=O)O)cccc2c1S(=O)(=O)O	-7	5	-5	0	-4	2	x	x
c1csc(-c2nnc(SCc3cccc4ccccc34)o2)c1	3	3	0	-3	-2	5	x	x
O=C(Nc1ccc2c(c1)OCO2)c1c[nH]c(=O)n(-c2ccc(F)cc2)c1=O	15*	-3	6	-4	1	0	5	4
O=C1c2cccc3c(O)ccc(c23)C(=O)N1Cc1ccccc1	24*	-52	-3	-28	-1	1	19*	19*
O=C(NC1CC1)c1cccc2c1C(=O)c1ccc(N3CCC(N4CCCCC4)CC3)cc1S2(=O)=O	18*	-12	-1	-16	-5	1	-3	0
O=C(CSc1nnc(-c2cnccn2)n1-c1ccccc1)Nc1ccc2cn[nH]c2c1	-8	-1	3	4	1	-1	x	x
CCn1c(=O)c2ccccc2n2c(SCC(=O)N3CCCc4ccccc43)nnc12	15*	-2	4	-2	2	-2	-4	-5
Cc1cccc(NC(=S)NCc2ccc3c(c2)cc(C)n3C)c1C	23*	-2	-12	-1	-5	-2	4	-1
O=C(Nc1cccc(F)c1)c1ccc(-n2cncn2)c2ccoc12	16*	0	0	-3	2	0	8	-6
Cc1ccc(-c2cc(C(=O)NN=Cc3cccc(Oc4ccccc4)c3)[nH]n2)cc1C	19*	-2	4	-5	1	2	4	0
Nc1nc2ncccc2cc1C(=O)c1c[nH]c2ccccc12	-4	-8	0	-7	8	2	x	x
C[C@H]1COc2cccc(NCCO)c2S(=O)(=O)N1	-1	7	11	0	7	1	x	x
CCCCCn1c(=O)[nH]c2cc(C(=O)NCCCN3CCC(C)CC3)ccc2c1=O	18*	-2	-4	1	11	-2	-2	-8
Cc1cc2ccccc2n1CCNC(=O)Cc1ccccc1	26*	-4	6	-5	11	-2	-6	-4
O=C(CN(Cc1ccco1)S(=O)(=O)c1ccccc1)N/N=C/c1cccc(O)c1	16*	-1	-4	1	5	0	-5	-9
COc1ccc(OC)c(NS(=O)(=O)c2ccc(NC(C)=O)cc2)c1	16*	-2	1	-1	8	-3	10	6
CN(Cc1ccccc1)Cc1c[nH]c2ccccc12	17*	-1	-12	-4	6	-4	-2	-17
SMILES	Tn6 DDE FP	UHRF1 MBD2 ctr	TDP2 inh	MBD2 inh	DDE Tn7 FP inh	LEDGF integ inh	DDE Tn6 FP ctr	DDE Tn6 confirm
O=C(O)c1ccc(-n2nc(C(F)(F)F)c3c2CCCC3)cc1	21*!	0	8	-7	2	2	4	3
COC(=O)C1=C(C)N(Cc2ccccc2C(F)(F)F)C(=NCC2CC2)NC1c1ccc(C(F)(F)F)cc1 (centres undefined)	0	-2	-6	1	3	-4	x	x
Cc1cccc(NS(=O)(=O)c2ccc3[nH]c(=O)cc(C(=O)OC(C)C(=O)Nc4ccc([N+](=O)[O-])cc4)c3c2)c1 (centres undefined)	50*	3	-19	-6	-4	6	8	-3
CN(C)CCCn1c(NC(=O)C2CCCCC2)nc2ccccc21	8	-3	-8	0	0	3	x	x
Cc1ccc(S(=O)(=O)N(C)C)cc1NC(=O)c1cccs1	17*	1	-10	-2	-1	1	-2	-5
Cc1ccc(C(=O)NC2CCC(C)CC2)s1 (centres undefined)	7	-2	11	-3	-2	-3	x	x
Cc1ccc(-n2c(C)cc(=O)cc2C)c(C)c1	-2	0	3	-2	2	3	x	x
Cc1cc(-c2nnn(CCCOC(C)(C)C)c2C)ccc1-c1cn(CCCOC(C)(C)C)nn1	17*	1	1	-2	-4	-7	5	6
CC(=O)c1ccc(N2CCN(CN3C(=O)CC4(CCCC4)C3=O)CC2)c(F)c1	70*	0	0	-5	-10	2	8	2
COc1ccc(NC(=O)CSCC(=O)Nc2sccc2C#N)cc1	16*	1	10	1	6	-2	1	6
CN(CC(=O)N1CCc2ccccc21)S(=O)(=O)c1cccs1	16*	3	8	-1	-5	1	1	-4
COc1ccc(OCC(=O)Nc2ccc(S(=O)(=O)N3CCN(C)CC3)cc2)cc1	6	2	-7	-2	3	-3	x	x
